Data taken from ChEMBL document CHEMBL3868592, “Analogues of Marine Guanidine Alkaloids Are in Vitro Effective against Trypanosoma cruzi and Selectively Eliminate Leishmania (L.) infantum Intracellular Amastigotes” (J Nat Prod, 2016).
Activity calls are given as the source filed them. The calls are words filed in the database; no cut-off is given here.

Assays:
Trypanosoma cruzi = assay: Antitrypanosomal activity against Trypanosoma cruzi Y trypomastigote forms infected in monkey LLC-MK2 cells assessed as reduction in parasite viability after 24 hrs by resazurin assay; assay type: functional, cell-based; conditions: LLC-MK2, 24 h
Procedure, shortened: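 Y-strain trypomastigotes from LLC-MK2 cultures seeded at 1×10^6/well in RPMI-1640. Compounds up to 150 μM, 24 h at 37 °C, 5% CO2. Viability by resazurin (0.011% in PBS), read at 570 nm against drug-free and cell-free wells; 0.5% DMSO control. IC50 by sigmoidal dose-response curve fitting.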

Leishmania infantum [1] = assay: Antileishmanial activity against Leishmania infantum MHOM/BR/1972/LD amastigote forms infected in BALB/c mouse peritoneal macrophages assessed as reduction in parasite viability after 120 hrs by giemsa staining based light microscopy; assay type: functional
Procedure, shortened: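 BALB/c peritoneal macrophages seeded at 1×10^5/well for 24 h, then infected with hamster spleen-derived amastigotes (1:10 macrophage:amastigote, 24 h, 37 °C, 5% CO2). Compound exposure for 120 h, highest 100 μM. Cells MeOH-fixed and Giemsa-stained; infected macrophages counted out of 400 cells. IC50 from sigmoidal dose-response; at least two independent assays.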

Peritoneal macrophage [2] = assay: Antiinflammatory activity in BALB/c mouse peritoneal macrophages assessed as decrease in MCP-1 release at 30 uM after 48 hrs by flow cytometric analysis; assay type: functional
Procedure, shortened: (§1)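 Peritoneal macrophages from BALB/c mice seeded at 1.5×10^5 cells/well; after 24 h, infected where applicable with L. infantum spleen-derived amastigotes at 1:10 (macrophage:amastigote). After 24 h, cocultured where applicable with splenocytes at 6:1. Compound added for 48 h. Supernatant cytokines quantified with an inflammatory cytometric bead array by flow cytometry. Sham-treated infected macrophages served as reference.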

[3] = Cytotoxicity against mouse NCTC-929 cells assessed as decrease in cell viability after 48 hrs by MTT assay; assay type: toxicity
Procedure, shortened: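 NCTC clone 929 murine cells seeded at 6×10^4/well. Compound up to 150 μM for 48 h at 37 °C, 5% CO2. Viability read by MTT. CC50 from sigmoidal dose-response; mean of at least two independent experiments.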

Peritoneal macrophage [4] = assay: Antiinflammatory activity in BALB/c mouse peritoneal macrophages co-cultivated with splenocytes assessed as decrease in MCP-1 release at 30 uM after 48 hrs by flow cytometric analysis; assay type: functional; procedure, shortened: as §1
[5] = Selectivity index, ratio of CC50 for mouse NCTC-929 cells to IC50 for Trypanosoma cruzi Y trypomastigote form infected in monkey LLC-MK2 cells; assay type: functional
Peritoneal macrophage [6] = assay: Antiinflammatory activity in BALB/c mouse peritoneal macrophages co-cultivated with splenocytes assessed as decrease in INF-gamma release at 30 uM after 48 hrs by flow cytometric analysis; assay type: functional; procedure, shortened: as §1
[7] = Selectivity index, ratio of CC50 for mouse NCTC-929 cells to IC50 for Leishmania infantum MHOM/BR/1972/LD amastigote forms infected in BALB/c mouse macrophages; assay type: functional
Splenocyte = assay: Antiinflammatory activity in splenocytes (unknown origin) assessed as decrease in MCP1 release at 30 uM after 48 hrs by flow cytometric analysis; assay type: functional, cell-based
Leishmania infantum [8] = assay: Antileishmanial activity against Leishmania infantum MHOM/BR/1972/LD promastigote forms […] assessed as reduction in parasite viability after 48 hrs by MTT assay; assay type: functional
Procedure, shortened: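 Late-growth-phase promastigotes (passage 5) seeded at 1×10^6/well in M-199. Compounds dissolved in DMSO, tested up to 100 μM, 48 h at 24 °C. Viability by MTT, OD 570 nm, against drug-free (100%) and cell-free blank wells; 0.5% DMSO control. IC50 from sigmoidal dose-response curves; ≥2 independent assays.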

Leishmania infantum [9] = assay: Induction of plasma membrane permeability in Leishmania infantum MHOM/BR/1972/LD promastigote form assessed as increase in fluorescence intensity at 57 uM measured every 20 mins for 60 mins by SYTOX green dye based fluorimetric assay relative to control; assay type: functional
Procedure, shortened: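 Late-growth-phase promastigotes (passage 7) washed in PBS, seeded at 2×10^6/well and loaded with 1 μM SYTOX Green for 15 min at 24 °C. Compound added; fluorescence (ex 485/em 520 nm) read every 20 min over 60 min. 0.1% Triton X-100 defined maximal permeabilization. Background, DMSO, untreated and cell-free controls included. Triplicates.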

Leishmania infantum [10] = assay: Induction of mitochondrial membrane potential loss in Leishmania infantum MHOM/BR/1972/LD promastigote form at 57 uM incubated for 60 mins by rhodamine-123 dye based fluorimetric assay; assay type: functional
Procedure, shortened: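 Promastigotes (2×10^6/mL) in HBSS-glucose exposed to compound for 60 min at 25 °C. Rhodamine-123 (0.3 μg/mL) then added, cells washed and resuspended in HBSS-Glc, and fluorescence read at ex 485/em 520 nm. Sodium azide 10 mM as positive control; background, DMSO and untreated controls included. Triplicates.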

Peritoneal macrophage [11] = assay: Antiinflammatory activity in BALB/c mouse peritoneal macrophages assessed as decrease in INF-gamma release at 30 uM after 48 hrs by flow cytometric analysis; assay type: functional; procedure, shortened: as §1
Peritoneal macrophage [12] = assay: Antiinflammatory activity in BALB/c mouse peritoneal macrophages infected with Leishmania infantum MHOM/BR/1972/LD amastigote form cocultivated with splenocytes assessed as decrease in MCP-1 release at 30 uM after 48 hrs by flow cytometric analysis; assay type: functional; procedure, shortened: as §1
Peritoneal macrophage [13] = assay: Antiinflammatory activity in BALB/c mouse peritoneal macrophages infected with Leishmania infantum MHOM/BR/1972/LD amastigote form assessed as decrease in INF-gamma release at 30 uM after 48 hrs by flow cytometric analysis; assay type: functional; procedure, shortened: as §1
Peritoneal macrophage [14] = assay: Antiinflammatory activity in BALB/c mouse peritoneal macrophages infected with Leishmania infantum MHOM/BR/1972/LD amastigote form assessed as decrease in MCP-1 release at 30 uM after 48 hrs by flow cytometric analysis; assay type: functional; procedure, shortened: as §1
Peritoneal macrophage [15] = assay: Antiinflammatory activity in BALB/c mouse peritoneal macrophages infected with Leishmania infantum MHOM/BR/1972/LD amastigote form cocultivated with splenocytes assessed as decrease in INF-gamma release at 30 uM after 48 hrs by flow cytometric analysis; assay type: functional; procedure, shortened: as §1
Leishmania infantum [16] = assay: Induction of ROS generation in Leishmania infantum MHOM/BR/1972/LD promastigote form at 57 uM incubated for […] by H2DCF-DA probe based fluorimetric assay relative to sodium azide; assay type: functional
Procedure, shortened: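 Promastigotes (2 × 10^6/well) washed in HBSS and exposed to compound for 60 min, then loaded with 5 μM H2DCFDA for 15 min. Fluorescence read at ex 485/em 520 nm. Sodium azide (10 mM) served as positive control. Controls were compound background fluorescence, DMSO, untreated promastigotes and cell-free medium. Run in triplicate.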

Which IC50 (Trypanosoma cruzi) does the source give for C[C@@H]1C[C@@H]2CC[C@@H]3C[C@H](CCCCOCc4ccccc4)NC(=[NH+]1)N32.F[B-](F)(F)F here?
Its IC50 is 41 µM.

And the IC50 (Leishmania infantum [1])?
The IC50 was 5 µM.

And the Activity (Peritoneal macrophage [2])?
Its Activity is “Active”.

And the CC50 at 48 h [3]?
Its CC50 at 48 h is 138 µM.

What about the Activity (Peritoneal macrophage [4]) of the same compound?
Its Activity is “Active”.

And the “Ratio CC50/IC50” value [5]?
The value was 3.

And the Activity (Peritoneal macrophage [6])?
Its Activity is “Active”.

What about the “Ratio CC50/IC50” value [7] of the same compound?
Its value is 25.

And the Activity (Splenocyte)?
The Activity was “Active”.

What about the IC50 (Leishmania infantum [8]) of the same compound?
Its IC50 is 57 µM.

What about the Activity (Leishmania infantum [9]) of the same compound?
The Activity was 25%.

And the Activity (Leishmania infantum [10])?
Its Activity is 70%.

And the Activity (Peritoneal macrophage [11])?
Its Activity is “Active”.

And the Activity (Peritoneal macrophage [12])?
The Activity was “Active”.

And the Activity (Peritoneal macrophage [13])?
Its Activity is “Active”.

What about the Activity (Peritoneal macrophage [14]) of the same compound?
Its Activity is “Active”.

What about the Activity (Peritoneal macrophage [15]) of the same compound?
Its Activity is “Active”.

What about the “fold change (FC)” value (Leishmania infantum [16]) of the same compound?
The value was 3.
